In data set [1] the test system is V79. Put plainly: (§1) Tested for the effect of enzyme activation on the cytotoxicity at 10 uM when incubated with chinese hamster V79 cells in presence of NADH and nitroreductase enzyme. Conditions: Cricetulus griseus, read-out: Survival. Type of data set: functional. In a few lines: (§2)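 Chinese hamster V79 cells (2 × 10^5/mL) in PBS were exposed to the test agent with NADH (500 μM) and E. coli B nitroreductase (10 μg/mL) for 2 h at 37 °C. Cells were then harvested and assayed for colony-forming ability, reported as % survival. The supernatant was assayed by HPLC for remaining prodrug, giving % prodrug reduction.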

Data set [2] deals with V79. The description is as §1. Type of data set: functional, Cricetulus griseus. In a few lines: as §2
For data set [3], the system named is V79. Put plainly: (§3) Tested for the effect of enzyme activation on the cytotoxicity at 10 uM when incubated with chinese hamster V79 cells in presence of NADH. The data set is classed as functional, Cricetulus griseus. In a few lines:
(§4)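 Chinese hamster V79 cells (2 × 10^5/mL) in PBS were exposed to the test agent plus NADH (500 μM), without enzyme, for 2 h at 37 °C. Cells were then harvested and assayed for colony-forming ability, reported as % survival. The supernatant was assayed by HPLC for remaining prodrug.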

Data set [4] deals with V79. Put plainly: (§5) Tested for the effect of enzyme activation on the cytotoxicity at 10 uM when incubated with chinese hamster V79 cells. Type of data set: functional, Cricetulus griseus.
Data set [5] concerns V79. Described as §3. Type of data set: functional. Conditions: Cricetulus griseus, read-out: Survival. An outline of the steps: as §4
For data set [6], the system named is V79. The data set is described as §5. Type of data set: functional. Conditions: Cricetulus griseus, read-out: Survival. In a few lines:
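Chinese hamster V79 cells (2 × 10^5/mL) in PBS were exposed to the test agent alone, without NADH or NR, for 2 h at 37 °C. Cells were then harvested and assayed for colony-forming ability, reported as % survival. The supernatant was checked by HPLC for remaining prodrug.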

For data set [7], the system named is V79. Put plainly: (§6) Tested for the effect of enzyme activation on the cytotoxicity at 50 uM when incubated with chinese hamster V79 cells in presence of NADH and nitroreductase enzyme. The data set is classed as functional, Cricetulus griseus. In a few lines:
as §2

Data set [8] has as its system V79. Description: (§7) Tested for the effect of enzyme activation on the cytotoxicity at 50 uM when incubated with chinese hamster V79 cells in presence of NADH. Type of data set: functional, Cricetulus griseus. An outline of the steps: as §4
Data set [9] relates to V79. The description is as §7. Type of data set: functional. The conditions noted are these: Cricetulus griseus, read-out: Survival. In a few lines:
as §4

In data set [10] the test system is V79. The data set is described as §6. The data set is classed as functional. Conditions: Cricetulus griseus, read-out: Survival. An outline of the steps:
as §2

Data set [11] has as its system V79. Put plainly: (§8) Tested for the effect of enzyme activation on the cytotoxicity at 50 uM when incubated with chinese hamster V79 cells. Type of data set: functional, Cricetulus griseus.
Data set [12] relates to V79. Described as §8. Type of data set: functional. Conditions: Cricetulus griseus, read-out: Survival.
The test system of data set [13] is Mus musculus. Description: In vivo toxicity in mouse at dose 100 mg/kg when administered intraperitoneally on day 2. Set-up: dose 100 mg/kg, route intraperitoneal. Type of data set: organism-based. The conditions noted are these: ip. In a few lines: (§9)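 Balb C mice (20-25 g), groups of 3, single ip injection in arachis oil; doses 1, 5, 10 or 100 mg/kg. Untreated and arachis-oil-only groups served as controls. Mice were fed rodent diet and water ad libitum. Body weight was recorded as % of day 0 on days 2, 3, 7 and 9, and deaths were noted.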

For data set [14], the system named is Mus musculus. Put plainly: In vivo toxicity in mouse at dose 100 mg/kg when administered intraperitoneally on day 9. The data set is classed as organism-based. Also on record: dose 100 mg/kg, route intraperitoneal. Conditions: ip. An outline of the steps:
as §9

Data set [15] concerns Mus musculus. Put plainly: In vivo toxicity in mouse at dose 1 mg/kg when administered intraperitoneally on day 3. Type of data set: organism-based. Also on record: dose 1 mg/kg, route intraperitoneal. Conditions: ip. An outline of the steps: as §9
The subject of data set [16] is Mus musculus. Description: In vivo toxicity in mouse at dose 1 mg/kg when administered intraperitoneally on day 7. Type of data set: organism-based. Conditions: ip. Set-up: dose 1 mg/kg, route intraperitoneal. An outline of the steps: as §9
The test system of data set [17] is Mus musculus. Description: In vivo toxicity in mouse at dose 1 mg/kg when administered intraperitoneally on day 2. Also on record: dose 1 mg/kg, route intraperitoneal. Type of data set: organism-based. The conditions noted are these: ip. An outline of the steps:
as §9

Data set [18] deals with Mus musculus. Put plainly: In vivo toxicity in mouse at dose 10 mg/kg when administered intraperitoneally on day 3. The data set is classed as organism-based. Also on record: dose 10 mg/kg, route intraperitoneal. The conditions noted are these: ip. An outline of the steps:
as §9

In data set [19] the test system is Mus musculus. Description: In vivo toxicity in mouse at dose 100 mg/kg when administered intraperitoneally on day 3. Type of data set: organism-based. Set-up: dose 100 mg/kg, route intraperitoneal. The conditions noted are these: ip. In a few lines:
as §9

The test system of data set [20] is Mus musculus. Description: In vivo toxicity in mouse at dose 10 mg/kg when administered intraperitoneally on day 2. The data set is classed as organism-based. Set-up: dose 10 mg/kg, route intraperitoneal. The conditions noted are these: ip. An outline of the steps: as §9
Data set [21] has as its system Mus musculus. Description: In vivo toxicity in mouse at dose 1 mg/kg when administered intraperitoneally on day 9. The data set is classed as organism-based. Set-up: dose 1 mg/kg, route intraperitoneal. Conditions: ip. An outline of the steps:
as §9

For data set [22], the system named is Mus musculus. Description: In vivo toxicity in mouse at dose 10 mg/kg when administered intraperitoneally on day 9. Type of data set: organism-based. Also on record: dose 10 mg/kg, route intraperitoneal. Conditions: ip. In a few lines:
as §9

The test system of data set [23] is Mus musculus. Put plainly: In vivo toxicity in mouse at dose 10 mg/kg when administered intraperitoneally on day 7. Type of data set: organism-based. Set-up: dose 10 mg/kg, route intraperitoneal. The conditions noted are these: ip. In a few lines: as §9
For data set [24], the system named is Mus musculus. Put plainly: In vivo toxicity in mouse at dose 100 mg/kg when administered intraperitoneally on day 7. Conditions: ip. Also on record: dose 100 mg/kg, route intraperitoneal. The data set is classed as organism-based. In a few lines:
as §9

For data set [25], the system named is V79. Description: (§10) Tested for the effect of enzyme activation on the cytotoxicity at 1 uM when incubated with chinese hamster V79 cells in presence of NADH and nitroreductase enzyme. Type of data set: functional, Cricetulus griseus. In a few lines: as §2
Data set [26] has as its system V79. Put plainly: (§11) Tested for the effect of enzyme activation on the cytotoxicity at 1 uM when incubated with chinese hamster V79 cells in presence of NADH. The data set is classed as functional, Cricetulus griseus. In a few lines: as §4
Data set [27] relates to V79. The description is as §11. The data set is classed as functional. The conditions noted are these: Cricetulus griseus, read-out: Survival. An outline of the steps: as §4
Data set [28] has as its system V79. Put plainly: (§12) Tested for the effect of enzyme activation on the cytotoxicity at 1 uM when incubated with chinese hamster V79 cells. The data set is classed as functional. The conditions noted are these: Cricetulus griseus, read-out: Survival.
Data set [29] has as its system V79. The data set is described as §10. The data set is classed as functional. The conditions noted are these: Cricetulus griseus, read-out: Survival. In a few lines:
as §2

The test system of data set [30] is V79. The data set is described as §12. Type of data set: functional, Cricetulus griseus.
The subject of data set [31] is V79. The description is as §11. The data set is classed as functional, Cricetulus griseus. This is another data set of the same source.
The subject of data set [32] is Mus musculus. Put plainly: Tested in vivo toxicity in mouse at dose 1 mg/kg when administered intraperitoneally on day 9. Conditions: ip. Set-up: dose 1 mg/kg, route intraperitoneal. Type of data set: organism-based. An outline of the steps:
(§13)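 Balb C mice (20-25 g), groups of 3, fed rodent diet and water ad libitum. Single ip injection in arachis oil at 1, 5, 10 or 100 mg/kg. Untreated and arachis-oil-only groups served as controls. Body weight recorded as % of day 0 on days 2, 3, 7 and 9.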

Data set [33] concerns Mus musculus. Description: Tested in vivo toxicity in mouse at dose 1 mg/kg when administered intraperitoneally on day 3. Also on record: dose 1 mg/kg, route intraperitoneal. Conditions: ip. Type of data set: organism-based. An outline of the steps:
as §13

The subject of data set [34] is Mus musculus. Put plainly: Tested in vivo toxicity in mouse at dose 1 mg/kg when administered intraperitoneally on day 7. The data set is classed as organism-based. Set-up: dose 1 mg/kg, route intraperitoneal. The conditions noted are these: ip. In a few lines: as §13
Data set [35] has as its system Mus musculus. Description: Tested in vivo toxicity in mouse at dose 1 mg/kg when administered intraperitoneally on day 2. The data set is classed as organism-based. Conditions: ip. Also on record: dose 1 mg/kg, route intraperitoneal. In a few lines:
as §13

Some results are limits rather than exact numbers.

Turning to `O=C(OCc1ccc([N+](=O)[O-])cc1)Oc1ccc(N(CCCl)CCCl)cc1`, the viability at 10 µM in data set [1] was found to be 43.3%; in data set [5], 45.8%; in data set [6] it was 56.4%. In addition, the Prodrug reduction in [2] amounted to 86%; in data set [3], 0%; in data set [4] it was 0%.
Regarding `O=C(Nc1ccc(N(CCCl)CCCl)cc1)OCc1ccc([N+](=O)[O-])cc1`, the Prodrug reduction amounted to 30% in data set [7], 0% in [8] and 0% in data set [11]. The viability at 50 µM in data set [9] is 34.1%; in [10] it was under 0.001%; in data set [12], 27.1%.
Regarding `Cc1c2oc3c(C)ccc(C(=O)N[C@@H]4C(=O)N[C@H](C(C)C)C(=O)N5CCC[C@H]5C(=O)N(C)CC(=O)N(C)[C@@H](C(C)C)C(=O)O[C@@H]4C)c3nc-2c(C(=O)N[C@@H]2C(=O)N[C@H](C(C)C)C(=O)N3CCC[C@H]3C(=O)N(C)CC(=O)N(C)[C@@H](C(C)C)C(=O)O[C@@H]2C)c(NC(=O)OCc2ccc([N+](=O)[O-])cc2)c1=O` [listing 1 of 2 here], the Weight in data set [13] is 96.4%; in data set [14] it was 96%; in [15] it was 101%; in data set [16], 101%; in data set [17], 102%; in [18], 105%. For the same molecule, the Weight turned out to be 95.6% in [19]; 109% in [20]; 103% in [21]; 110% in data set [22]; 108% in data set [23]; 95% in [24].
Turning to `Cc1c2oc3c(C)ccc(C(=O)N[C@@H]4C(=O)N[C@H](C(C)C)C(=O)N5CCC[C@H]5C(=O)N(C)CC(=O)N(C)[C@@H](C(C)C)C(=O)O[C@@H]4C)c3nc-2c(C(=O)N[C@@H]2C(=O)N[C@H](C(C)C)C(=O)N3CCC[C@H]3C(=O)N(C)CC(=O)N(C)[C@@H](C(C)C)C(=O)O[C@@H]2C)c(NC(=O)OCc2ccc([N+](=O)[O-])cc2)c1=O` [listing 2 of 2 here], the viability at 10 µM in [1] is under 0.001%; in [5] it was 44.6%; in data set [6], 39.3%. Further, the Prodrug reduction in data set [25] worked out at 90.5%; in data set [2], 93%; in [3], 0%; in data set [26] it was 0%; in data set [4] it was 0%; in [30], 0%. The figures for the viability at 1 µM in data set [27], in [28] and in data set [29] were 102%, 98.3% and 27.4%, respectively.
For the molecule `COC12C(COC(N)=O)C3=C(C(O)=C(C)C(=N)C3=O)N1CC1C2N1C(=O)OCc1ccc([N+](=O)[O-])cc1` (stereo unspecified), the results for the Prodrug reduction in data set [25], in [31] and in data set [30] were 91%, 0% and 0%, respectively. Moreover, the viability at 1 µM amounted to 70.8% in data set [27], 76.7% in [28] and 25.4% in data set [29].
As for `Cc1c2oc3c(C)ccc(C(=O)N[C@@H]4C(=O)N[C@H](C(C)C)C(=O)N5CCC[C@H]5C(=O)N(C)CC(=O)N(C)[C@@H](C(C)C)C(=O)O[C@@H]4C)c3nc-2c(C(=O)N[C@@H]2C(=O)N[C@H](C(C)C)C(=O)N3CCC[C@H]3C(=O)N(C)CC(=O)N(C)[C@@H](C(C)C)C(=O)O[C@@H]2C)c(N)c1=O` (stereo in doubt) [DACTINOMYCIN], the Weight in [32] is 103%; in data set [33] it was 95%; in [34], 101.6%; in data set [35] it was 98.6%.
